Series [1] is described as follows: Stopped-flow kinetics of release of NO from the nitrophorins. The note with it: for NO Kd (NO dissociation): 5–10 μM in 100 mM sodium phosphate buffer. The class given is binding, Rhodnius prolixus. The procedure, abridged:
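Stopped-flow measurement of NO release from NO-bound nitrophorins with native or M0-bearing N-termini. Dissociation Kd obtained at pH 5.0 and 7.5 in dilute solution, 5–10 μM protein in 100 mM sodium phosphate buffer.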

A short description of series [2]: Size-exclusion FPLC retention of nitrophorins, mutants and ligand complexes. The class given is physicochemical, Rhodnius prolixus. The note with it: for dimer formation: under any conditions / at any pH. In a few lines:
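Analytical run on Superdex75 at 4 °C in 100 mM sodium acetate, NaCl added to 220 mM total ionic strength. Protein at 1 mM was run at pH 5.0, 5.25, 5.5 and 5.75. Separately, protein from 1 to 0.025 mM was run at pH 5.0. Elution position compared with molecular weight standards.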

For series [3] the following is noted: cited from earlier work.
The format of series [4] is physicochemical, Rhodnius prolixus. The note with it: for state of the dimer: pH 7.3. The procedure, abridged:
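Recombinant nitrophorin refolded from inclusion bodies, reconstituted with excess hemin at pH 7.5, then purified by size-exclusion at pH 5.0. ¹H{¹⁵N} HSQC spectra recorded across pH: 0.2 mM protein at pH 5.0, 5.5 and 6.0; 0.8 mM at pH 6.5. pH 6.5 peaks assigned from pH 7.3 assignments, following cross-peaks through intermediate spectra. NO-bound sample run at 3.7 mM and after dilution to 0.88 mM.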

Where [5] appears, read: column pH 7.5, measured at pH 8.0 rather than pH 7.5 (footnote a).

Positions count from the first letter of the chain named. In names and notes the source's numbering stands. Entries after “also recorded” stand apart in the source; their conditions may differ. Like-named read-outs stand apart in the source and are kept apart here.

B1: (M0)NP1: recombinant NP1 retaining methionine M0 at the N-terminus (MKCTK...) (protein)
chain: MKCTKNALAQTGFNKDKYFNGDVWYVTDYLDLEPDDVPKRYCAALAAGTASGKLKEALYHYDPKTQDTFYDVSELQEESPGKYTANFKKVEKNGNVKVDVTSGNYYTFTVMYADDSSALIHTCLHKGNKDLGDLYAVLNRNKDTNAGDKVKGAVTAASLKFSDFISTKDNKCEYDNVSLKSLLTK
In the case of B1, the “NO Kd (NO dissociation)” value in series [1] (pH 5.0) was 0.426 ± 0.005 s^–1; in series [1] (pH 7.5), 2.32 ± 0.07 s^–1; in series [3] (setting [5]), 2.2 ± 0.01 ^a s^–1; in series [3] (pH 5.0, ref 17), 0.20 ± 0.01 s^–1. For the same molecule, the “monomer or dimer on the size-exclusion column” value (“monomer or dimer” below) in series [2] (pH 5.0) is on record as “not a dimer”. Besides, the dimer formation result is “do not form dimers” in series [2] and “not a dimer at any pH” in series [2] (listed as recombinant NP1).

B2: A1K: site-directed mutant of NP4, M0 present (N-terminus MKCTK...) (protein)
chain: MKCTKNAIAQTGFNKDKYFNGDVWYVTDYLDLEPDDVPKRYCAALAAGTASGKLKEALYHYDPKTQDTFYDVSELQVESLGKYTANFKKVDKNGNVKVAVTAGNYYTFTVMYADDSSALIHTCLHKGNKDLGDLYAVLNRNKDAAAGDKVKSAVSAATLEFSKFISTKENNCAYDNDSLKSLLTK
In the case of B2, the “monomer or dimer” value in series [2] (pH 5.0) was “monomer”.

B3: NP4: NO-carrying heme protein from the salivary glands of Rhodnius prolixus, recombinant, N-terminus ACTK... (protein)
chain: ACTKNAIAQTGFNKDKYFNGDVWYVTDYLDLEPDDVPKRYCAALAAGTASGKLKEALYHYDPKTQDTFYDVSELQVESLGKYTANFKKVDKNGNVKVAVTAGNYYTFTVMYADDSSALIHTCLHKGNKDLGDLYAVLNRNKDAAAGDKVKSAVSAATLEFSKFISTKENNCAYDNDSLKSLLTK
On to B3, for which, in series [1] (pH 5.0), the “Kd for the loss of NO from NP4, times that from NP1” value is 0.6. Besides, the “NO Kd (NO dissociation)” value in series [1] (pH 5.0) was 0.020 ± 0.003 s^–1; in series [1] (pH 7.5) it was 1.60 ± 0.11 s^–1; in series [3] (setting [5]), 2.6 ± 0.1 ^a s^–1; in series [3] (pH 5.0, ref 17), 0.14 ± 0.01 s^–1. Further, the “Kd for the loss of NO from NP4, times that of NP1” value in series [1] (pH 7.5) worked out at 1.4. Besides, the “monomer or dimer” value in series [2] (pH 5.0, 1 mM) is “pure dimer”; in series [2] (pH 5.0, serial dilution to 0.025 mM) it was “fairly pure monomer”. In series [4] (pH 5.0, 0.2 mM), the “monomer in 1H{15N} HSQC spectrum” value was “some monomer present”. For the same molecule, the “oligomeric state in solution” value in series [4] (pH 5.6, 0.5 mM, absence of NO) is “mainly monomeric”. In addition, in series [4] (pH 6.5, 0.8 mM), the “dimer in 1H{15N} HSQC spectrum” value is reported as “not detectable”. Moreover, in series [4] (3.7 mM, absence of NO), the “state of the dimer” value was “completely dissociated to monomer”.

B4: Hm complex: NP4 with histamine bound to the heme iron (protein)
chain: B3 chain
Turning to B4, the “monomer or dimer” value is on record as “monomer” in series [2] (all pH values, including those below 6.0) and “monomer” in series [2] (pH 5.0).

B5: NP4-ImH: NP4 with imidazole bound (protein)
chain: B3 chain
As to B5, in series [2] (pH 5.0), the “monomer or dimer” value is given as “dimers”.

B6: D30A (protein)
chain: B3 chain with D30A
As to B6, in series [2] (pH 5.0), the “monomer or dimer” value is recorded as “monomers”.

B7: K125A (protein)
chain: B3 chain with K125A
On to B7, for which the “monomer or dimer” value in series [2] (pH 5.0) was “dimers”.

B8: K125E (protein)
chain: B3 chain with K125E
Regarding B8, in series [2] (pH 5.0), the “monomer or dimer” value is “dimers”.

B9: D30N (protein)
chain: B3 chain with D30N
Take B9: the “monomer or dimer” value in series [2] (pH 5.0) is on record as “monomers”.

B10: NP4-NO: NP4 with nitric oxide bound to the heme (protein)
chain: B3 chain
In the case of B10, the “monomer or dimer” value in series [2] (pH 5.0) is given as “dimer”. Moreover, the “state of the dimer” value in series [4] (0.88 mM, NO bound) is “still highly dimerized”.

B11: R39A (protein)
chain: B3 chain with R39A
Regarding B11, the “monomer or dimer” value in series [2] (pH 5.0) is listed as “dimers”.

B12: K38A (protein)
chain: B3 chain with K38A
Consider B12, for which the “monomer or dimer” value in series [2] (pH 5.0) is given as “dimers”.

B13: NP4 apoprotein: NP4 without heme (protein)
chain: B3 chain
As to B13, the “monomer or dimer” value in series [2] (pH 5.0) was “monomeric”.

B14: NP1(K1A) (protein)
chain: ACTKNALAQTGFNKDKYFNGDVWYVTDYLDLEPDDVPKRYCAALAAGTASGKLKEALYHYDPKTQDTFYDVSELQEESPGKYTANFKKVEKNGNVKVDVTSGNYYTFTVMYADDSSALIHTCLHKGNKDLGDLYAVLNRNKDTNAGDKVKGAVTAASLKFSDFISTKDNKCEYDNVSLKSLLTK
In the case of B14, the “monomer or dimer” value was “broad peak that encompasses the retention times expected for a dimer and a monomer” in series [2] (pH 5.0); “form dimers; also recorded: two peaks, the first of which is the dimer” in series [2] (pH 5.0, NO added / bound).

B15: (M0)NP1sym: (M0)NP1 containing the symmetrical heme, 2,4-dimethyldeuterohemin (protein, UniProt Q26239 24-207, looked up)
Nitrophorin-1: B14 chain with A1K
modifications: Met0; 2,4-dimethyldeuterohemin heme
As for B15, the “NO Kd (NO dissociation)” value in series [1] (pH 5.0) was found to be 0.218 ± 0.004 s^–1; in series [1] (pH 7.5) it was 2.66 ± 0.27 s^–1.

B16: native N-terminal NP1: NP1 expressed with a leader sequence, giving the native N-terminus KCTK... (protein)
chain: B14 chain with A1K
modifications: left off: His6, C-terminal, kept
Turning to B16, the “monomer or dimer” value in series [2] (pH 5.0, NO added / bound) is recorded as “form dimers”.

B17: Nat. N-term NP1 ^c: native N-terminal NP1 (N-terminus KC...) (protein, UniProt Q26239 24-207, looked up)
Nitrophorin-1: B14 chain with A1K
Turning to B17, the entries for the “NO Kd (NO dissociation)” value in series [1] (pH 5.0) and in series [1] (pH 7.5) were 0.032 ± 0.011 s^–1 and 1.11 ± 0.04 s^–1, respectively.

Source of the values: PMC4303305 (Biochemistry, 2014).
